Where two headings read alike, the source gives them in different places.
Assays:
[1] = tested on: HepaRG cells; experiment: MTT cytotoxicity on HepaRG cells in HK-2/HepaRG co-culture; type: cell-based; settings: co-culture; for IC50: MTT; for effect on viability of HepaRG cells (in words): per Table 3
Procedure, shortened: (§1)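 HK-2 (RPMI-1640) and HepaRG (William's E plus Tox supplement), passages 10–15, seeded together in IdMOC plates and allowed 4 h at 37 °C, 5% CO2. Test compound at several concentrations, DMSO ≤0.5% final, for 24 h and 48 h; MTT read-out. Triptolide positive control: 10 μmol/L for HK-2, 25 μmol/L for HepaRG. IC50 by nonlinear regression; mean ± SD. 48 h IC50 under 100 μM scored toxic.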

[2] = tested on: HK-2 cells; experiment: MTT cytotoxicity on HK-2 cells in HK-2/HepaRG co-culture; type: cell-based; settings: co-culture; for IC50: MTT
Procedure, shortened: as §1

[3] = MTT cytotoxicity on HepaRG cells in HK-2/HepaRG co-culture; type: cell-based; settings: human; for IC50 at 24 h / IC50 at 48 h: HepaRG cells in co-culture with HK-2 cells (IdMOC plates)
Procedure, shortened: as §1

[4] = MTT cytotoxicity on HK-2 cells in HK-2/HepaRG co-culture; type: cell-based; settings: human; for IC50 at 24 h / IC50 at 48 h: HK-2 cells in co-culture with HepaRG cells (IdMOC plates)
Procedure, shortened: as §1

[5] = Procedure, shortened: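 Liver call by software prediction over five injury markers (AlkPhos, GGT, LDH, SGOT, SGPT), positive when three are positive. Kidney call by a self-built QSAR classifier (accuracy 76.7%) giving positive/negative. In vitro, 48 h MTT IC50 under 100 μM in HK-2/HepaRG co-culture counted as toxic. Compounds flagged when either approach was positive.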
[6] = tested on: HK-2 cells; experiment: MTT cytotoxicity on HK-2 cells in single culture; type: cell-based; settings: Homo sapiens, HK-2, 24 h, read-out: IC50 HK-2 Single culture
Procedure, shortened: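 HK-2 cells (passages 10–15) in RPMI-1640 with 10% FBS at 37 °C, 5% CO2, cultured alone and exposed 24 h to a range of test compound concentrations, DMSO ≤0.5% final; vehicle control 0.5% DMSO. Viability by MTT; IC50 from nonlinear regression.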

[7] = reported in the literature ref Wang et al., 2009; cited from earlier work
[8] = read-out: Hepatic cytotoxicity IC50 HepaRG 24 h, 24 h
[9] = read-out: Hepatic cytotoxicity IC50 HepaRG 48 h, 48 h
[10] = read-out: Renal cytotoxicity IC50 HK-2 24 h, 24 h
[11] = read-out: Renal cytotoxicity IC50 HK-2 48 h, 48 h

Compound | IC50 [1, 8] [µM] | IC50 [1, 9] [µM] | IC50 [2, 10] [µM] | IC50 [2, 11] [µM] | IC50 at 24 h [3] [µM] | IC50 at 48 h [3] [µM] | IC50 at 24 h [4] [µM] | IC50 at 48 h [4] [µM] | further results
2-O-β-D-Glucoside-9-dehydroxyeurotinone [No. 22] | > 500 | > 500 | > 500 | > 500 | – | – | – | – | –
9-Dehydroxyeurotinone (EDG) [No. 21] | 448 | 331 | 380 | 111 | – | – | – | – | –
COc1cc2c(c(OC)c1OC)C(=O)c1c(cc(C)c(O)c1OC)C2=O [No. 1, Chryso-obtusin] | – | – | – | – | 71.9 | 388 | 53 | 33.6 | –
COc1cc2c(c(O)c1OC)C(=O)c1c(cc(C)c(O)c1OC)C2=O [No. 2, Obtusin] | 298 | 81.2 | 50.5 | 57.8 | – | – | – | – | both hepatotoxicity and nephrotoxicity (in words) [5]: both hepatotoxicity and nephrotoxicity
COc1c(O)c(C)cc2c1C(=O)c1c(O)cccc1C2=O [No. 3, Obtusifoline] | – | – | – | – | 117 | 35 | 310 | 389 | –
COc1ccc2c(c1OC)C(=O)c1c(cc(C)c(O)c1OC)C2=O [No. 4, 1,7,8-methoxyl-2-hydroxyl-3-methyl-anthraquinone] | 420 | 192 | 332 | 37.5 | – | – | – | – | –
COc1c(O)cc2c(c1O)C(=O)c1c(cc(C)c(O)c1OC)C2=O [No. 5, Aurantio-obtusin] | – | – | – | – | 333 | 75.5 | > 500 | 117 | effect on viability of HepaRG cells (in words) [1]: decreased the viability of HepaRG cells
COc1c(O)c(C)cc2c1C(=O)c1c(cc(O)c(O)c1O)C2=O [No. 6, 1,2,3,7-tetrahydroxy-8-methoxy-6-methyl-anthraquinone] | – | – | – | – | > 500 | 209 | > 500 | 283 | –
COc1c(O)c(C)cc2c1C(=O)c1c(ccc(O)c1O)C2=O [No. 7, 1,2,7-trihydroxy-8-methoxy-6-methyl-9,10-anthraquinone] | – | – | – | – | > 500 | 44.2 | > 500 | > 500 | –
Cc1cc(O)c2c(c1)C(=O)c1cc(O)cc(O)c1C2=O [No. 8, Emodin] | – | – | – | – | 125 | 31.9 | 89 | 122 | IC50 [6]: 140 µM; effect on viability of HepaRG cells (in words) [1]: decreased the viability of HepaRG cells; both hepatotoxicity and nephrotoxicity (in words) [5]: both hepatotoxicity and nephrotoxicity
Cc1cc(O)c2c(c1)C(=O)c1cccc(O)c1C2=O [No. 9, Chrysophanol] | – | – | – | – | > 500 | 170 | > 500 | 93.9 | –
O=C1c2cccc(O)c2C(=O)c2c(O)cc(CO)cc21 [No. 10, Aloe-emodin] | – | – | – | – | > 500 | 96.2 | > 500 | 134 | effect on viability of HepaRG cells (in words) [1]: decreased the viability of HepaRG cells; nephrotoxicity in vivo (in words) [7]: nephrotoxic
O=C(O)c1cc(O)c2c(c1)C(=O)c1cccc(O)c1C2=O [No. 11, Rhein] | – | – | – | – | 307 | 36.1 | 229 | 44.1 | effect on viability of HepaRG cells (in words) [1]: decreased the viability of HepaRG cells; both hepatotoxicity and nephrotoxicity (in words) [5]: both hepatotoxicity and nephrotoxicity; effect on viability of HK-2 cells (in words) ([2]; per Table 3): reduced the viability of HK-2 cells
COc1cc(O)c2c(c1)C(=O)c1cc(C)cc(O)c1C2=O [No. 12, Physcion] | – | – | – | – | > 500 | 73.6 | > 500 | 196 | –
Cc1cc2c(c(O)c1O)C(=O)c1c(O)cc(O)cc1C2=O [No. 13, Alaternin (quinone)] | > 500 | > 500 | > 500 | > 500 | – | – | – | – | –
O=C(O)c1cc(O)c2c(c1)C(=O)c1cccc(O[C@@H]3O[C@H](CO)[C@@H](O)[C@H](O)[C@H]3O)c1C2=O [No. 15, Rhein-8-O-β-D-glucoside] | > 500 | 208 | > 500 | 108 | – | – | – | – | –
COc1c(O[C@@H]2O[C@H](CO)[C@@H](O)[C@H](O)[C@H]2O)c(C)cc2c1C(=O)c1c(O)cccc1C2=O [No. 16, Obtusifoline-2-O-β-D-glucoside] | 108 | 98.5 | 270 | 251 | – | – | – | – | –
O=C1c2ccccc2C(=O)c2ccccc21 [No. 17, 9,10-Anthracenedione] | – | – | – | – | 93.4 | 84.4 | > 500 | 138 | –
COc1cc2c(c(O)c1OC)C(=O)c1c(cc(C)c(O[C@@H]3O[C@H](CO)[C@@H](O)[C@H](O)[C@H]3O)c1OC)C2=O [No. 18, Gluco-obtusin] | 178 | 125 | 255 | > 500 | – | – | – | – | –
COc1c(O[C@@H]2O[C@H](CO)[C@@H](O)[C@H](O)[C@H]2O)cc2c(c1O)C(=O)c1c(cc(C)c(O)c1OC)C2=O [No. 20, Glucoaurantio-obtusin] | 154 | – | > 500 | – | – | – | – | – | –
CC(=O)OC[C@H]1O[C@@H](Oc2cc(O)cc3cc4oc(C)cc(=O)c4c(O)c23)[C@H](O)[C@@H](O)[C@@H]1O [No. 24, Nor-rubrofusarin-6-O-β-D-(6’-O-acetyl)glucopyranoside] | > 500 | 226 | > 500 | > 500 | – | – | – | – | –
CC(=O)c1c(C)cc2cc(O)cc(O[C@@H]3O[C@H](CO)[C@@H](O)[C@H](O)[C@H]3O)c2c1O [No. 25, 6-Hydroxymusizin-8-O-β-D-glucopyranoside] | > 500 | 317 | > 500 | > 500 | – | – | – | – | –
CC(C)[C@]12O[C@H]1[C@@H]1O[C@]13[C@]1(O[C@H]1C[C@H]1C4=C(CC[C@@]13C)C(=O)OC4)[C@@H]2O [Triptolide, reference compound] | – | – | – | – | – | – | – | – | viability at 25 μmol/L ([3]; HepaRG cells co-cultured with HK-2 cells in IdMOC plates): 50.5 ± 5.68%; viability at 10 μmol/L ([4]; HK-2 cells co-cultured with HepaRG cells in IdMOC plates): 43.6 ± 2.26%

— PMC8320615 (Current Research in Toxicology, 2021)
